Results pooled from the literature.
Compare with care: the assays were run in different laboratories.
Cell line: MCF7
Observed: cell growth or viability

C=CCn1c(-c2ccc(Cl)c(Cl)c2)nc2ccccc21  IC50 (MTT): 50 µM
Cc1ccc(-c2csc(Nc3ccc4c(O)ncnc4c3)n2)cc1  IC50 (MTT): 6.28 µM
CC1(C)CC[C@]2(C(=O)O)CC[C@]3(C)C(=CC[C@@H]4[C@@]5(C)CC[C@H](O)C(C)(C)[C@@H]5CC[C@]43C)[C@@H]2C1  IC50 (MTT; 48 h): > 100 µM
Cc1ccc2nc(-c3ccc(N(C)C)cc3)[nH]c2c1  IC50 (MTT; 48 h): 47.7 µM
O=c1[nH]c(=S)[nH]c2c1CCCN2  IC50 (MTT; 72 h): > 100 µM
COc1cc2ncnc(Nc3ccc(F)c(Cl)c3)c2cc1NC(=O)N/N=C/CN1CCCCC1  IC50 (MTT; 72 h): 6.42 µM
O=[N+]([O-])c1ccc(-c2nc3ccccc3n2Cc2ccccc2)cc1  IC50 (MTT): 9.56 µM
CCOC(=O)/C=C1\S/C(=N\C(=O)c2ccc3ccccc3c2)N(C2CCCCC2)C1=O  IC50 (48 h): 14.9 µM
COc1ccc(O)c(/C=N/c2nc(SC)nn2-c2ccc(C(=O)O)cc2)c1  IC50 (MTT): 27.3 µM
COCO[C@H]1C[C@H]2OC(C)(C)OC[C@]23[C@@H]2[C@@H](CC[C@]3(O)C1)[C@@]1(OCOC)CC[C@H](CO)[C@@]1(C)C[C@H]2OCOC  IC50 (resazurin; 72 h): > 100 µM
CCN(CC)CCCn1cccc1/C=N/NC(=O)Nc1cc2c(Nc3ccc(F)c(Cl)c3)ncnc2cc1O[C@H]1CCOC1  IC50 (MTT; 72 h): 2.49 µM
O=S(=O)(Cc1ccccc1)NN=Cc1cn(CCN2CCOCC2)c2ccccc12  IC50 (MTT; 48 h): 62.5 µM
COc1ccc(C(=O)O[C@@H]2CN3Cc4c(cc5c(c4OC)OCO5)[C@@]24C=C[C@H](OC)C[C@@H]34)cc1  IC50 (WST-1): > 10 µM
O=C1Nc2c(C(F)(F)F)cccc2[C@@]1(c1ccc(O)cc1)N1CCC(F)(F)C1  IC50 (resazurin; 72 h): 0.022 µM
O=C(NC(=S)NC1CCCCC1)c1ccc2ccccc2c1  IC50 (48 h): 5.22 µM
Nc1ncnc2c1ncn2[C@@H]1O[C@H](CO)[C@@H](O)[C@H]1O  IC50 (WST-1; 48 h): 48.3 µM
CS(=O)(=O)c1ccc(-n2cc(/C=N/N=c3\[nH]c(-c4ccc([N+](=O)[O-])cc4)cs3)c(-c3ccc(Br)cc3)n2)cc1  IC50 (MTT; 48 h): 35.7 µM
c1cnc2c(c1)ccc1cccnc12  IC50 (MTT; 48 h): > 50 µM
C#Cc1cccc(Nc2ncnc3cc(OCCOC)c(OCCOC)cc23)c1  IC50 (MTT): 3.16 µM
Cc1ccc2nc(-c3ccc(Cl)c(Cl)c3)n(Cc3ccccc3)c2c1  IC50 (MTT): 80.5 µM
FC(F)(F)c1cccc(Nc2ncnc3ccc(Nc4ccccc4)cc23)c1  IC50 (MTT; 24 h): 11.4 µM
CC(C)C(=O)Nc1ccc([N+](=O)[O-])c(C(F)(F)F)c1  IC50 (CCK-8; 48 h): 39 µM
COC(=O)/C=C1\S/C(=N\C(=O)c2ccc3ccccc3c2)N(C2CCCCC2)C1=O  IC50 (48 h): 14.3 µM
CS(=O)(=O)c1ccc(-n2cc(/C=N/N=c3\[nH]c(-c4ccc(Br)cc4)cs3)c(-c3ccc(Br)cc3)n2)cc1  IC50 (MTT; 48 h): 16.7 µM
O=C(/C=C/c1ccc(O)c(O)c1)O[C@@H]1C[C@](O)(C(=O)O)C[C@@H](O)[C@H]1O  IC50 (WST-1; 48 h): 9.5 µM
CC/C(=C(\c1ccc(O)cc1)c1ccc(OCCN(C)C)cc1)c1ccccc1  IC50 (5 days): 4.22 µM
CCN(CC)CCn1cccc1/C=N/NC(=O)Nc1cc2c(Nc3ccc(F)c(Cl)c3)ncnc2cc1O[C@H]1CCOC1  IC50 (MTT; 72 h): 1.28 µM
Nc1nc(Oc2ccccc2)nn1-c1ccc(C(=O)O)cc1  IC50 (MTT): 18.7 µM
COc1cc2ncnc(Nc3ccc(F)c(Cl)c3)c2cc1NC(=O)N/N=C/CN1CCCC1  IC50 (MTT; 72 h): 7.53 µM
CC(C)C[C@H](NC(=O)[C@H](Cc1ccccc1)NC(=O)c1cnccn1)B(O)O  IC50 (ATP luminescence): 0.0088 µM
Oc1c(I)cc(Cl)c2cccnc12  IC50 (MTT; 48 h): 50.2 µM
COc1ccc(C2=N[C@@H](c3ccc(Cl)cc3)[C@@H](c3ccc(Cl)cc3)N2C(=O)N2CCNC(=O)C2)c(OC(C)C)c1  IC50 (MTT; 48 h): 11 µM
COc1cccc2c1C(=O)c1c(O)c3c(c(O)c1C2=O)C[C@@](O)(C(=O)CO)C[C@@H]3O[C@H]1C[C@H](N)[C@H](O)[C@H](C)O1  IC50 (MTT): 3.39 µM
O=C(NC(=S)Nc1ccccc1)c1ccc2ccccc2c1  IC50 (48 h): 5.11 µM
CCN(CC)CCn1cccc1/C=N/NC(=O)Nc1cc2c(Nc3ccc(F)c(Cl)c3)ncnc2cc1OC  IC50 (MTT; 72 h): 0.57 µM
COc1cc(CNCC2CCNCC2)ccc1OCc1cccc(C)c1  IC50 (MTT; 72 h): > 100 µM
O=S(=O)(NN=Cc1cn(CCN2CCOCC2)c2ccccc12)c1ccc(F)cc1  IC50 (MTT; 48 h): 32.6 µM
O=C(N/N=C/CN1CCCC1)Nc1cc2c(Nc3ccc(F)c(Cl)c3)ncnc2cc1O[C@H]1CCOC1  IC50 (MTT; 72 h): 3.12 µM
O=Cc1ccc(-c2ccc3ncnc(Nc4cccc(C(F)(F)F)c4)c3c2)cc1  IC50 (MTT; 24 h): 15.5 µM
Oc1ncnc2cc(Nc3nc(-c4ccc(Cl)cc4)cs3)ccc12  IC50 (MTT): 4.14 µM
c1cncc(-c2nc3ccccc3[nH]2)c1  IC50 (MTT; 48 h): > 100 µM
F[B-](F)(F)F.[Fe+3].c1cc[cH-]c1.c1cc[cH-]c1  IC50 (MTT): 150 µM
O=[N+]([O-])c1ccc(-c2nc3ccccc3[nH]2)cc1  IC50 (MTT; 48 h): 27.2 µM
C=C1C(=O)[C@]2(OC)C(=O)O[C@@]34C[C@H](C)C(C(=O)O)=C[C@@H]3CCC[C@@H](C)C[C@@H](C)[C@H]1O[C@H]24  IC50 (ATP luminescence): 21 µM
CSc1ccc(-c2nc3ccc(C)cc3[nH]2)cc1  IC50 (MTT; 48 h): 45 µM
Cc1cc(C)n(-c2nc(Nc3ccc(Cl)cc3)nc(-n3nc(C)cc3C)n2)n1  IC50 (MTT; 72 h): 2.29 µM
CN1CCN(CCCn2cccc2/C=N/NC(=O)Nc2cc3c(Nc4ccc(F)c(Cl)c4)ncnc3cc2O[C@H]2CCOC2)CC1  IC50 (MTT; 72 h): 2.12 µM
Clc1ccc(-c2nc3ccccc3[nH]2)cc1  IC50 (MTT; 48 h): 67.1 µM
